Columns and labels:
[1] = biological target: Matrix metalloproteinase-9 (Homo sapiens, UniProt P14780); assay: Inhibition of human MMP9
[2] = biological target: 72 kDa type IV collagenase (Homo sapiens, UniProt P08253); assay: Inhibition of human recombinant MMP2 using Mca-Lys-Pro-Leu-Gly-Leu-Dpa-Ala-Arg-NH2 as substrate by fluorescence plate reader analysis
In short: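 rhMMP2 activated with 1 mM APMA in assay buffer (50 mM Tris, 10 mM CaCl2, 150 mM NaCl, 0.05% Brij-35, pH 7.5), 37 °C, 1 h, then diluted to 248 ng/mL. Enzyme and test samples combined at ambient temperature; substrate (25 µM) added to start. Kinetic fluorescence at 320 nm excitation/405 nm emission; blank-subtracted duplicates; IC50 from six-point curves.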

MCF7 = assay: Cellular uptake in human MCF7 cells over-expressing MMP14 by confocal microscopy relative to control; type: ADME, cell-based
In short: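 MMP-14-overexpressing and parental MCF7 cells incubated with the conjugate at 37 °C and imaged by confocal microscopy, parental cells serving as comparison.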

[3] = biological target: Matrix metalloproteinase-14 (Homo sapiens, UniProt P50281); assay: Inhibition of human recombinant MMP14 using Mca-Lys-Pro-Leu-Gly-Leu-Dpa-Ala-Arg-NH2 as substrate by fluorescence plate reader analysis
In short: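 Enzyme and test samples combined at ambient temperature; substrate (20 µM) added to start. Kinetic read at 320/405 nm, substrate blank subtracted, duplicates, IC50 from six-point dose-response curves.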

Matrix metalloproteinase-9, sequence (P14780 whole entry): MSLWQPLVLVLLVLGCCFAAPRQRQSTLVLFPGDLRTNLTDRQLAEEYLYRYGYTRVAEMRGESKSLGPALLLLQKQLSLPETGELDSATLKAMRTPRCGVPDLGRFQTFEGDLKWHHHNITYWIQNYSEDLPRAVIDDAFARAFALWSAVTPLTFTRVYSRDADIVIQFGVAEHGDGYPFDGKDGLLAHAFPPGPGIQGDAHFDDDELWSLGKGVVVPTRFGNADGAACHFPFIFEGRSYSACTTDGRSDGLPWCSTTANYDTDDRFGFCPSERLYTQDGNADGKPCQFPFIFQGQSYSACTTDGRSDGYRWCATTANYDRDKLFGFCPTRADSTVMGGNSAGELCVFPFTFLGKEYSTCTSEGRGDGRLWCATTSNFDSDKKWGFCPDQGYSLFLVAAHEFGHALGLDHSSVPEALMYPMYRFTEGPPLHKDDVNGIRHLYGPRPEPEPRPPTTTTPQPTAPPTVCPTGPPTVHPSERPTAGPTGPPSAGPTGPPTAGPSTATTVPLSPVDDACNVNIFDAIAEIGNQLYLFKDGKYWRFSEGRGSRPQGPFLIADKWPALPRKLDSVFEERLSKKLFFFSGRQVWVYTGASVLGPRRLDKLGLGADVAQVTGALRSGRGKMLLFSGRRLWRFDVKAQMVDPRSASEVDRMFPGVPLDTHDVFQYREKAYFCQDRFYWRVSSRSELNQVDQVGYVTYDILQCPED
72 kDa type IV collagenase, sequence (P08253 whole entry): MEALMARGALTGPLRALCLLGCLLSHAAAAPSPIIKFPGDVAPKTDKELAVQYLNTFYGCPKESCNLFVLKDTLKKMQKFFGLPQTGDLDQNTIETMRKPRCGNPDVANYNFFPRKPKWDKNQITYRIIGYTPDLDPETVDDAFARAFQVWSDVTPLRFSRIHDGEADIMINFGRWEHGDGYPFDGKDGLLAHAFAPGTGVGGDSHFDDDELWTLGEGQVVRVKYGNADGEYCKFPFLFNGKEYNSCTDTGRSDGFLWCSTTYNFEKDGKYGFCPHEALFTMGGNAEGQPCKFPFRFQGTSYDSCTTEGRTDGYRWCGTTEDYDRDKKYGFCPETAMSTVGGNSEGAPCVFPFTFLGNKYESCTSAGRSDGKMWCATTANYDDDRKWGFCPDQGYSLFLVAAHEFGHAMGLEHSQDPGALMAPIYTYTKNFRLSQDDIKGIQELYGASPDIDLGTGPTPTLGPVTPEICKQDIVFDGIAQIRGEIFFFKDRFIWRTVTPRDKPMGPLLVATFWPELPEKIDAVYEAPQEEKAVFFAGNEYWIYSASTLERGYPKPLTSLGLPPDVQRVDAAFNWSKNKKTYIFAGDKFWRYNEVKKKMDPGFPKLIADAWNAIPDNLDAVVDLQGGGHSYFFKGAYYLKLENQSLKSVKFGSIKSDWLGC

Row | SMILES | IC50 [1] [nM] | IC50 [2] [nM] | Drug uptake (MCF7) | IC50 [3] [nM]
1 | CN(C)c1ncc(N2CCC(C(=O)NO)(S(=O)(=O)c3ccc(Oc4ccc(OC(F)(F)F)cc4)cc3)CC2)nc1C#N | < 1 | 1.6 | – | –
2 | CC1(C)C(/C=C/C2=C(N3CCC(C(=O)NO)(S(=O)(=O)c4ccc(Oc5ccc(OC(F)(F)F)cc5)cc4)CC3)C(=C/C=C3/N(CCCCS(=O)(=O)O)c4ccccc4C3(C)C)/CCC2)=[N+](CCCCS(=O)(=O)[O-])c2ccccc21 | 1.6 | 2.8 | – | –
3 | CC(C)(C)NC(=O)c1nc(N)c(C(=O)NCCC(=O)N2CCC(C(=O)NO)(S(=O)(=O)c3ccc(Oc4ccc(OC(F)(F)F)cc4)cc3)CC2)nc1N | 4.1 | 5.1 | – | –

Stronger by IC50 [2], values ahead:

Row | IC50 [1] [nM] | IC50 [2] [nM] | Drug uptake (MCF7) | IC50 [3] [nM] | SMILES
4 | – | < 1 | – | – | O=C(NO)C1(S(=O)(=O)c2ccc(Oc3ccc(OC(F)(F)F)cc3)cc2)CCN(C2CC2)CC1
5 | < 1 | < 1 | – | – | Nc1nc(C(=O)N2CCC(C(=O)NO)(S(=O)(=O)c3ccc(Oc4ccc(OC(F)(F)F)cc4)cc3)CC2)c(N)nc1C(=O)N1CCCC1
6 | < 1 | < 1 | Active | 100 | N[C@@H](CCCCNC(=O)c1ccc2c(c1)C(=O)OC21c2ccc(O)cc2Oc2cc(O)ccc21)C(=O)N1CCC(C(=O)NO)(S(=O)(=O)c2ccc(Oc3ccc(OC(F)(F)F)cc3)cc2)CC1

Reference: ChEMBL document CHEMBL2429723, “Design and synthesis of MMP inhibitors with appended fluorescent tags for imaging and visualization of matrix metalloproteinase enzymes” (Bioorg Med Chem Lett, 2013)
